Measured values published in the EternaBench riboswitch data.

Tested on: MS2 coat protein
Test: apparent Kd, MS2 coat protein; higher = weaker binding; RNA-MaP array; FMN 200 µM where present
In short: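 In 100 mM Tris-HCl pH 7.5, 80 mM KCl, 4 mM MgCl2, BSA, DTT, yeast tRNA and Tween-20, SNAP-549-labelled MS2 coat protein was titrated from 0.7 or 1.5 nM, doubling to 3 µM, over designs transcribed by stalled E. coli RNA polymerase on Illumina sequencing-chip clusters. This was done first without ligand, then with ligand held constant. After green signal was normalised to red-channel RNA signal and control-cluster median Fmax, the apparent Kd was taken as the median of filtered per-cluster binding-curve fits.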

[1] = designed as: OFF switch for flavin mononucleotide, no ligand
[2] = ligand present: flavin mononucleotide, designed as: OFF switch for flavin mononucleotide
[3] = designed as: ON switch for flavin mononucleotide, no ligand
[4] = ligand present: flavin mononucleotide, designed as: ON switch for flavin mononucleotide

Sequence | apparent Kd [1] | apparent Kd [2] | apparent Kd [3] | apparent Kd [4]
AAAUUAGGGAGAGGAUAUUGACAUGAGGAUCACCCAUGUAUUUGGGAGUGUUUACUGAAUUCUUACGAGAAGGCUUACGAAAUU | 320 nM | 255 nM | – | –
UUGGACGUCGUAGGAUAUGUAGGAUAUUCCUACAUGAGGAUCACCCAUGUUGACAUGGAAGAAGGACAGAAGGACGAUUUCCAU | – | – | 284 nM | 5.41 nM
GCCGAUUAAGUGAGGAUAUACCUAUGGAUACAUAGGUAGAAGGCACAUGAGGAUCACCCAUGUUCCUCAACGGC | 15.6 nM | 87.8 nM | – | –
UUAUUUAGGUAGGAUAUCGAUAUUAAUUAUUAUCGAGAAGGGUCUACAUGAGGAUCACCCAUGUUAGCAUGUAU | 28.1 nM | 29.9 nM | – | –
AAUAAACUCACAGGAUAUAGCAGAGGUCGCGUGAACUUACAGGCAACGAUGCUAGAAGGGUGACCACAUGAGGAUCACCCAUGU | – | – | 520 nM | 145 nM
GUGCAUACGUGAGGAUAUGUAUUAGAUAGUGGUACAGAAGGCAUGUCAGAUGACAUGAGGAUCACCCAUGUUGGCAAAAUGCGC | – | – | 47.5 nM | 10.2 nM
AUUUUAAUGUCAGGAUAUGUUAGUUAAUACAUAGUAGAAGGGAUAAUUAUACUCAUGUACAUGAGGAUCACCCAUGUUAAAUAA | – | – | 151 nM | 80.7 nM
UGUUUGCGGCAGGAUAUCCAUCCGCGGUGUGGUGGAGAAGGGCUGACAUGAGGAUCACCCAUGUGCGUCCUGUA | 19.4 nM | 27.5 nM | – | –
AAUAAUUAGUGAGGAUAUACAUAAUUUAUUACUGUAGAAGGCACAAACCUCAAGACAUGAGGAUCACCCAUGUGGUAUUUAAAU | 213 nM | 390 nM | – | –
AUAAGUGCAGGAUAUACGAAAUGCUAGCGAAAGCUAGCAUAACAUGAGGAUCACCCAUGUAGAAGGGCACAAUA | 28.4 nM | 21.5 nM | – | –
GUAAAGUGAGGAUAUGGUAAAUUAAUUAUUUAGUAAUUAAUCCAGAAGGCACAUGAGGAUCACCCAUGUAAAUG | 30.7 nM | 51.4 nM | – | –
AAUUAUUUGUAGAAGGAAGGAGAUUUUGUAUUCUUAGGAUAUACUAUUACAUGAGGAUCACCCAUGUUUGAAGGGUUGCAAUGU | 47.5 nM | 59.8 nM | – | –
GAGGAGUCAGGAUAUCGGGAAAGGUUGAGGAAGAGAAGAAGCGAGAAGGGACAUGAGGAUCACCCAUGUAGAAG | 52.4 nM | 47 nM | – | –
CCACCCUGAGGAUAUCCACCCUCAUACAUGAGGAUCACCCAUGUUCAUCCCUGAGUACCCGGAGAAGGCAGAUUCC | 60.3 nM | 50.6 nM | – | –
GGAUUACAUGAGGAUCACCCAUGUGAGGAUAUCGAUGUCCAGUAGGGCGUGCGGGACUCGAGAAGGCACUUGGA | 47.5 nM | 177 nM | – | –
UAAGUACGAGGAUAUACAUAGAUACAGAUACAUGUAGACGUACAUGAGGAUCACCCAUGUAGAAGGCGUAUAUA | 67.9 nM | 239 nM | – | –
GUUGAGUGAGAGAAGGCCAGUUGGGAAAAUGAUCGACAGUGUACAGCGUGGAGGAUAUCUCAACAUGAGGAUCACCCAUGUAUA | – | – | 186 nM | 12.3 nM
UUAUACAUGAGGAUCUCCCAUGACAUGAGGAUCACCCAUGUGCAGGAUAUACGUGUUAUAAUAUAGUAGAAGGGCAGACUAUAU | 41.1 nM | 74.3 nM | – | –
AUGUAUCGCCUCGAGGAUAUCCUGUCAUGCACAUGAGGAUCACCCAUGUAAGAGCGAGUUUAAUGGGAGAAGGCGAGUUCUCGGU | – | – | 111 nM | 35 nM
GGACGUCACAUCUACAUGAGGAUCACCCAUGUCGAAAGACAUGAGGAUAUGCAUCCUAAUUGGAUGCAGAAGGCAUGGACGUCC | – | – | 667 nM | 69.7 nM
CUUCUGUAAGGAUAUGUAAAUUGCUGACCACACCAGCACCGGCAGAAGGUACAUGAGGAUCACCCAUGUGGGUU | 240 nM | 148 nM | – | –
AAUUGGAUGCAGAAGGCAUGGACGACUCGUCACAUUAACAUGAGGAUCACCCAUGUAAUAAGACAUGAGGAUAUGCAUCCUAAA | – | – | 7.68 nM | 5.49 nM
AAUUGAAACGUAGGAUAUCGCAAAGAUCUAGAACGAGAAGGACGUACAUGAGGAUCACCCAUGUUAAAUGGUGAAGAUUAGAUG | 768 nM | 916 nM | – | –
UGUGCGUAUGUGAGGAUAUGCUGGUCCUUGGCUCGGCAGAAGGCACAUGAGGAUCACCCAUGUGGUGUCGUACU | 108 nM | 104 nM | – | –
CUCGAGUCAAGGCUCGCGAGUACACAGGAUAUGAAAAGUCACAUGAGGAUCACCCAUGUCCAAAAUCAGAAGGGUGAGACUAAG | – | – | 764 nM | 222 nM

Sequence | apparent Kd [1] | apparent Kd [2] | apparent Kd [3] | apparent Kd [4]
AGCAUGGUAGGAUAUACGGAACAUUAGGGUUUGUUGUGUGGACAUGAGGAUCACCCAUGUAGAAGGGCCGUGCA | 34 nM | 80.4 nM | – | –
GUGGUACAUGAGGAUCACCCAUGUCAGGAUAUCGUGUGUUUUUUUUCGGCCGCGCGCGCGAGAAGGGACGUCUU | 21.6 nM | 21.6 nM | – | –
UGCGAACAGGCUAACAUGAGGAUCACCCAUGUGGACUCAUGGUAGGAUAUCGGGAAGGAGGAAACCGAGAAGGGCCGGUGAGCG | – | – | 197 nM | 65 nM
UUACGUCCCGUUUACAUGAGGAUCACCCAUGUCGAAAGAGCGUAGGAUAUGCUACCUAGUUGGUAGCAGAAGGAUGCAACGUCG | – | – | 25.2 nM | 37.5 nM
GGACGUCGCAUUAACAUGAGGAUCACCCAUGUCAAAGGACAUGAGGAUAUGGAUCCUAAUUGGAUCCAGAAGGCAUGGACGUCC | – | – | 485 nM | 35.8 nM
GUACUGUAGUGAGGAUAUACGAGAACGAUAGUUCGGCGAUCCAUAUAUACAUGAGGAUCACCCAUGUAGAAGGCACUUCAGUAC | 9.3 nM | 108 nM | – | –
GCAGCGCUUGACAUGAGGAUCACCCAUGUUAGAUUGUUAAGUCAGGAUAUAGUCUAGAAACUAGACUAGAAGGGAUUUGCUGCU | – | – | 7.18 nM | 6.14 nM
GCACUGGAUGUAGGAUAUCAGGACGAUAAGUCCUGAGAAGGACAUGAGGAUCACCCAUGUAACUCAUAACCAGUGCAUAAUAUA | 15 nM | 24.8 nM | – | –
AUUAUUAAAGUGAGGAUAUCUAGAGCUUCGGCUCUAGAGAAGGCACAUGAGGAUCACCCAUGUCUCAAUUAUUA | 18.5 nM | 59.4 nM | – | –
AAAUUUAACGAAGGAUAUGCUGACAUGAGGAUCACCCAUGUGUGCUUUGUGUUGCUGAAAUGGGAGCAGAAGGUCGUAUACAUA | – | 128 nM | – | –
UACCUGAGGCUUUGCUUUAGGCUUACAUGAGGAUCACCCAUGUAGGAUAUGGUAGGCAAAGCUUACCAGAAGGACAUGGAAAUU | 19 nM | 66.6 nM | – | –
GGAUCGUAUGUCAGGAUAUACCACUGGAUACAGUGGUAGAAGGGACAUGAGGAUCACCCAUGUCUUAUCGAUCC | 13.2 nM | 18.3 nM | – | –
AAGUCCAGAGGAUAUCAGACGCGGCACAUGAGGAUCACCCAUGUAUUCCCGUCUGCCGACUGAGAAGGUUGGAAAG | 12 nM | 17.8 nM | – | –
AUUGUUAAGGUAGGAUAUAGUAAAAUGAUUUAGUUAGAAGGAUCUCACAUGAGGAUCACCCAUGUAAGAGGAUCACCCAUGUAU | 11.1 nM | 9.45 nM | – | –
GAAUAGGCAGGAUAUACAUGAGGAUCACCCAUGUGCCUGCGAAAGGUACGUUCGAAAGGUAGAAGGGCCUAAAC | 12.1 nM | 17.1 nM | – | –
UCCAUCCCUGUGAGGAUAUCGUCCGUUUUUUGUUCCGAGAAGGCACAUGAGGAUCACCCAUGUUUUUUGUUUUU | 29.4 nM | 58.8 nM | – | –
AAAACACAUGAGGAUCACCCAUGUAUCUGGACCAUAGGAUAUCCGCGCCCACUAGGGUAUGGAGAAGGGUGAGCCC | – | – | 161 nM | 122 nM
CUGUACAUAGGAUAUAGUUGCUUUUACAUGAGGAUCACCCAUGUCACUCCUCUCUCUCUUCUAGAAGGAUGUUUCU | 72.4 nM | 53.8 nM | – | –
GGGUACAUCGAAGGAUAUCAUGUAAAUACAUGAGGAUCACCCAUGUCGAUGGAGACAUCGGAGAUUGAGAAGGCCGAUGUACCG | – | – | 338 nM | 28.1 nM
UCGGCGCGAGGAUAUACGGUUGCUUGGUAGGGUCGUGGCGUACAUGAGGAUCACCCAUGUAGAAGGCGCGCCGC | – | 60.3 nM | – | –
GUUCCACAUGAGGAUCACCCAUGUGAGGAUAUGGAUUCGCUGGCCGUAGCCAGUGGAUCCAGAAGGCGCGUGAU | 77.4 nM | 96.6 nM | – | –
UGCCUGAGUCGAGGAUAUUAUGGAUCCUUUAAUACAUGAGGAUCACCCAUGUAAUUAAUUAUACAUGAGAAGGCGACUCAGGCU | – | – | 88.8 nM | 12.5 nM
UAUAUAUAGUAAGGAUAUGUAUUUGUUUUAUAAACAGAAGGUACUGACAUGAGGAUCACCCAUGUUUUAGUGUGGGCAUGUAGA | 39.5 nM | 41.4 nM | – | –
UUGGACGUCGUAGGAUAUGUAGGAUAUUCCUACAUGAGGAUCACCCAUGUUGACAUGGAAGCAGGACAGAAGGACGAUGUCCAU | – | – | 578 nM | 14.3 nM
